In ChEMBL document CHEMBL2417396 (J Nat Prod, 2013):
Active and inactive are the calls of the source. No cut-off for these calls is given here.

Molecular target: T1, Tubulin (Homo sapiens) (UniProt P68371+Q9H4B7+P0DPH7+P68366+Q13509+Q71U36+P04350+Q3ZCM7+P07437+P68363+Q9BQE3+Q6PEY2+Q13885+Q9BVA1+Q9BUF5)
Experiment: Displacement of [3H]colchicine from tubulin (unknown origin) at 5 uM
Format: protein-complex assay
Conditions: not given
Method in brief: (§1)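 Colchicine binding assay with 1 μM tubulin and 5.0 μM [3H]colchicine. Inhibitor tested at 50, 5 and/or 1 μM.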

SMILES	inhibition [%]
COc1ccc2c(C(=O)c3cc(OC)c(OC)c(OC)c3)c(-c3ccc(OC)c(OP(=O)(O)O)c3)[nH]c2c1	26

Tested on: SK-OV-3
Experiment: Cytotoxicity against human SKOV3 cells by SRB assay
Format: functional
Conditions: not given
Method in brief: (§2)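 Cell lines obtained from ATCC and kept in recommended media containing gentamicin and amphotericin B. Growth inhibition was measured by the NCI standard sulforhodamine B assay. GI50 is the drug concentration calculated to halve net protein increase relative to untreated cells. Values are averages of at least three separate experiments, each run in triplicate.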

SMILES	GI50 [nM]
COc1ccc(/C=C\c2cc(OC)c(OC)c(OC)c2)cc1O [COMBRETASTATIN A4]	0.42
COc1ccc2c(C(=O)c3cc(OC)c(OC)c(OC)c3)c(-c3ccc(OC)c(OP(=O)(O)O)c3)[nH]c2c1	22.3
COc1ccc2c(C(=O)c3cc(OC)c(OC)c(OC)c3)c(-c3ccc(OC)c(OP(=O)(O)O)c3)n(C)c2c1	8640
COc1ccc2c(C(=O)c3cc(OC)c(OC)c(OC)c3)c(-c3ccc(OC)c(O)c3)n(C)c2c1	2050

Tested on: DU-145
Experiment: Cytotoxicity against human DU145 cells by SRB assay
Format: functional
Conditions: not given
Method in brief: as §2

SMILES	GI50 [nM]
COc1ccc(/C=C\c2cc(OC)c(OC)c(OC)c2)cc1O [COMBRETASTATIN A4]	0.54
COc1ccc2c(C(=O)c3cc(OC)c(OC)c(OC)c3)c(-c3ccc(OC)c(OP(=O)(O)O)c3)[nH]c2c1	29.7
COc1ccc(/C=C\c2cc(OC)c(OC)c(OC)c2)cc1OP(=O)(O)O [FOSBRETABULIN DISODIUM]	16
COc1ccc2c(C(=O)c3cc(OC)c(OC)c(OC)c3)c(-c3ccc(OC)c(OP(=O)(O)O)c3)n(C)c2c1	4670
COc1ccc2c(C(=O)c3cc(OC)c(OC)c(OC)c3)c(-c3ccc(OC)c(O)c3)n(C)c2c1	2680

Tested on: Mus musculus
Experiment: Vascular disrupting activity in human PC3 cells xenografted SCID mouse assessed as decrease of blood flow in tumor at 350 mg/kg, ip after 80 mins by bioluminescence imaging analysis
Format: functional, organism-based
Parameters: dose 350 mg/kg
Conditions: PC-3

SMILES	Activity
COc1ccc2c(C(=O)c3cc(OC)c(OC)c(OC)c3)c(-c3ccc(OC)c(OP(=O)(O)O)c3)[nH]c2c1	Active

Molecular target: T1, Tubulin (Homo sapiens)
Experiment: Displacement of [3H]colchicine from tubulin (unknown origin) at 50 uM
Format: protein-complex assay
Conditions: not given
Method in brief: as §1

SMILES	inhibition [%]
COc1ccc2c(C(=O)c3cc(OC)c(OC)c(OC)c3)c(-c3ccc(OC)c(OP(=O)(O)O)c3)n(C)c2c1	29
COc1ccc2c(C(=O)c3cc(OC)c(OC)c(OC)c3)c(-c3ccc(OC)c(O)c3)n(C)c2c1	34

Tested on: not listed separately
Experiment: Inhibition of bovine brain tubulin polymerization after 20 mins
Parameters: species or system Bos taurus
Conditions: not given
Method in brief: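 Purified bovine brain tubulin, 10 μM (1.0 mg/mL), preincubated with a concentration series in glutamate buffer at 30 °C, then cooled to 0 °C. GTP added, then warmed to 30 °C to start assembly. Turbidity read at 350 nm, with disassembly checked by cooling.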

SMILES	IC50 [nM]
COc1ccc2c(C(=O)c3cc(OC)c(OC)c(OC)c3)c(-c3ccc(OC)c(OP(=O)(O)O)c3)[nH]c2c1	4200
COc1ccc2c(C(=O)c3cc(OC)c(OC)c(OC)c3)c(-c3ccc(OC)c(OP(=O)(O)O)c3)n(C)c2c1	> 20000
COc1ccc2c(C(=O)c3cc(OC)c(OC)c(OC)c3)c(-c3ccc(OC)c(O)c3)n(C)c2c1	> 20000

Tested on: NCI-H460
Experiment: Cytotoxicity against human NCI-H460 cells by SRB assay
Format: functional
Conditions: not given
Method in brief: as §2

SMILES	GI50 [nM]
COc1ccc(/C=C\c2cc(OC)c(OC)c(OC)c2)cc1O [COMBRETASTATIN A4]	2.8
COc1ccc2c(C(=O)c3cc(OC)c(OC)c(OC)c3)c(-c3ccc(OC)c(OP(=O)(O)O)c3)[nH]c2c1	31.1
COc1ccc(/C=C\c2cc(OC)c(OC)c(OC)c2)cc1OP(=O)(O)O [FOSBRETABULIN DISODIUM]	66
COc1ccc2c(C(=O)c3cc(OC)c(OC)c(OC)c3)c(-c3ccc(OC)c(OP(=O)(O)O)c3)n(C)c2c1	3560
COc1ccc2c(C(=O)c3cc(OC)c(OC)c(OC)c3)c(-c3ccc(OC)c(O)c3)n(C)c2c1	4140
